Laboratory results from article PMC3556183 (Journal of neuroendocrinology, 2013).
Ends that are not written are not given here.

Experiments:
[1] = system: dispersed, primary rat pituitary cultures; experiment: Static incubation of dispersed anterior pituitary cells, hormone release; assay type: cell-based; conditions: for GnRH-stimulated LH release: female pituitary cultures, overnight (24-hour) pretreatment, then GnRH for one hour, Figure 3A and B
Procedure, shortened: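 Rat anterior pituitary cells were trypsin-dispersed and cultured 48 h in tubes (MEM, 10% horse serum, 37°C). Cultures were pretreated 24 h with medium or peptide fragments. Medium was replaced by M199 with 0.1% BSA, 2×10⁻⁵ M bacitracin and 20 mM HEPES, with the same pretreatment. Cells were incubated 30 or 60 min at 37°C ± GnRH, and the incubation was ended by centrifugation. LH was measured by RIA (RP-3 standards) as mean ± SEM.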

[2] = system: Antibodies used in the EIA; experiment: Cross-reactivity of the antibodies used in the phoenixin EIA; assay type: binding
PNX antiserum = conditions: rabbit polyclonal antiserum; ref Phoenix Pharmaceuticals, Inc; cited from earlier work
[3] = system: pituitary and ovary cell membranes; experiment: Preliminary binding of phoenixin-20 to pituitary and ovary cell membranes; parameters: species or system rat; conditions: data not shown; for displacement of phoenixin-20 binding: pituitary and ovary cell membranes, female rat donors
GnRH receptor [4] = experiment: RT-PCR of GnRH receptor mRNA in dispersed primary pituitary cell cultures; assay type: cell-based, rat
Procedure, shortened: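 Dispersed primary rat anterior pituitary cultures were pretreated overnight with the peptide: male cultures with or without GnRH, female cultures without GnRH. RNA was extracted and reverse-transcribed with oligo d(T) and MMLV RT. SYBR Green real-time PCR was run with primer efficiencies >85%. Changes were calculated by delta delta Ct, normalised to HPRT-1, and compared by t test.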

[5] = system: dispersed pituitary cells from random cycle, female donors; experiment: Dynamic; assay type: cell-based, rat; conditions: 1000nM phoenixin-20 for 24 hours
Procedure, shortened: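 Rat anterior pituitary cells from random-cycle females, trypsin-dispersed (0.1%), cultured 48 h at 37°C in MEM with 10% horse serum. Pretreated 24 h with medium or 1000nM amidated 20-residue peptide, resuspended in M199/0.1% BSA/bacitracin/20 mM HEPES; ~2 million cells perifused on Bio-Gel P2 columns (0.05 ml/min). Peptide present throughout. 5-min fractions: basal, 10 nM GnRH 50 min, medium 50 min, 60 mM KCl 10 min, medium 40 min. LH by RIA (RP-3 standards); mean ± SEM.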

male pituitary cells = experiment: LH release from similarly prepared male pituitary cells; assay type: cell-based, rat; conditions: Supplemental Figure 2
GnRH receptor [6] = experiment: RT-PCR of GnRH receptor message in alphaT3-1 gonadotroph cells; assay type: cell-based, mouse; conditions: alphaT3-1 cells; normalized to GAPDH; Figure 3E
Procedure, shortened: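 Mouse αT3-1 gonadotroph cells were exposed to the peptide. RNA was reverse-transcribed using oligo d(T) and MMLV reverse transcriptase. GnRH receptor message was quantified by SYBR Green real-time PCR with primer efficiencies >85%, using the delta delta Ct method with GAPDH normalisation. Groups were compared by t test.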

cFos = experiment: RT-PCR of cFos message in alphaT3-1 gonadotroph cells; assay type: cell-based, mouse; conditions: alphaT3-1 cells; not shown

## DVQPPGLKVWSDPF-NH2 [phoenixin-14]
[1]
  GnRH-stimulated LH release: potentiated
[2]
  cross-reaction with the antibodies used in the EIA: 100%
PNX antiserum
  cross-reactivity with PNX antiserum in radioimmunoassay: 100%

## angiotensin II (DRVYIHPF; Angiotensin-2; UniProt P01019 25-32, looked up) [reference compound]
[2]
  cross-reaction with the antibodies used in the EIA: 0%

## gonadotropin releasing hormone [gonadotropin-releasing hormone]
[3]
  displacement of phoenixin-20 binding: not displaced

## phoenixin
[1]; dispersed, primary rat pituitary cultures, data not shown
  basal release of LH, ACTH, prolactin, growth hormone, or TSH: did not alter
GnRH receptor [4]; dispersed pituitary cultures pretreated with phoenixin, medium alone, Figure 3D
  GnRH receptor messenger RNA: increased
GnRH receptor [4]; primary pituitary cell cultures from female donors, Figure 3G
  GnRH receptor expression in the absence of GnRH: significantly increased

## phoenixin-20: 20 amino acid amidated form of phoenixin (AGIVQEDVQPPGLKVWSDPF-NH2; UniProt C0HLM6 47-66, looked up)
[1]
  GnRH-stimulated LH release: potentiated
[5]; 10 nM GnRH, Figure 3C
  LH release when GnRH was included in the perifusate: significantly enhanced
[5]; then perifusion columns, no GnRH
  basal LH release during perifusion: did not alter
Male pituitary cells
  LH release compared to medium alone: no differences
GnRH receptor [4]; dispersed male anterior pituitary cell cultures, overnight pretreatment, Figure 3D
  ability of GnRH to upregulate the expression of GnRH receptor: potentiated
GnRH receptor [6]
  GnRH receptor message: increase
cFos
  cFos message: failed to attain significance
[3]; tissues from female rat donors, preliminary experiments
  specific binding to pituitary and ovary cell membranes: bound specifically
[2]
  cross-reaction with the antibodies used in the EIA: 100%
PNX antiserum
  cross-reactivity with PNX antiserum in radioimmunoassay: 100%

## urocortin (DNPSLSIDLTFHLLRTLLELARTQSQRERAEQNRIIFDSV; ends and bridges not checked; UniProt P55089 83-122, looked up)
[3]
  displacement of phoenixin-20 binding: not displaced
